Laboratory results published in ChEMBL document CHEMBL2151003, “Synthesis and antitumor activity of ring A modified glycyrrhetinic acid derivatives” (Eur J Med Chem, 2011).
Activity calls are given as the source filed them. The calls are words filed in the database; no cut-off is given here.

Experiments:
A549 [1] = test: Induction of apoptosis in human A549 cells assessed as apoptotic effect at 90 uM after 24 to 48 hrs by trypan blue cell counting analysis; type: functional
Summary of the method: (§1)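 A549 cells (approx. 500,000 per flask) were grown 24 h, then given compound-containing medium for about 24–48 h. Collected cells were pelleted, washed in PBS and mixed 1:1 with 0.4% trypan blue in PBS, pH 7.2. An automated counter distinguished cells with intact and with damaged membranes. Results are % apoptosis ± standard error, 6 experiments each.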

[2] = Cytotoxicity against human 518A2 cells after 96 hrs by SRB assay; type: functional, cell-based
Summary of the method: (§2)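 Monolayer cultures in RPMI 1640 with 10% heat-inactivated FBS and penicillin/streptomycin, 37 °C, 5% CO2. Exponentially growing cells were seeded, then treated 24 h later with serial dilutions (0–30 µM; DMSO or DMF ≤0.5% final) for 96 h. Cells were fixed with 10% TCA at 4 °C, stained with 0.4% SRB and solubilized in 10 mM Tris base; A570 was read. IC50 came from semi-log dose–response curves, ≥3 independent experiments.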

DLD-1 = test: Cytotoxicity against human DLD1 cells after 96 hrs by SRB assay; type: functional, cell-based; summary of the method: as §2
A549 [3] = test: Cytotoxicity against human A549 cells after 96 hrs by SRB assay; type: functional, cell-based; summary of the method: as §2
[4] = Cytotoxicity against human A253 cells after 96 hrs by SRB assay; type: functional, cell-based; summary of the method: as §2
[5] = Cytotoxicity against human Lipo cells after 96 hrs by SRB assay; type: functional, cell-based; summary of the method: as §2
MCF7 = test: Cytotoxicity against human MCF7 cells after 96 hrs by SRB assay; type: functional, cell-based; summary of the method: as §2
SW-1736 = test: Cytotoxicity against human SW1736 cells after 96 hrs by SRB assay; type: functional, cell-based; summary of the method: as §2
8505C = test: Cytotoxicity against human 8505C cells after 96 hrs by SRB assay; type: functional, cell-based; summary of the method: as §2
A2780 = test: Cytotoxicity against human A2780 cells after 96 hrs by SRB assay; type: functional, cell-based; summary of the method: as §2
A549 [6] = test: Induction of apoptosis in human A549 cells assessed as apoptotic effect at 8 uM after 24 to 48 hrs by trypan blue cell counting analysis; type: functional; summary of the method: as §1
A549 [7] = test: Induction of apoptosis in human A549 cells assessed as appearance of green fluorescent cells at 8 uM after 24 to 48 hrs by acridine orange/ethidium bromide staining based fluorescence microscopy; type: functional, cell-based
Summary of the method: (§3)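 Approx. 500,000 A549 cells per flask were grown 24 h, then exposed to compound-containing medium for 24–48 h. Cells from the supernatant were pelleted, washed and resuspended in PBS, mixed with AO/EB and examined by fluorescence microscopy. Green fluorescence was scored as apoptotic and red nuclei as necrotic; the read-out is qualitative.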

HCT-116 = test: Cytotoxicity against human HCT116 cells after 96 hrs by SRB assay; type: functional, cell-based; summary of the method: as §2
A-431 = test: Cytotoxicity against human A431 cells after 96 hrs by SRB assay; type: functional, cell-based; summary of the method: as §2
HT-29 = test: Cytotoxicity against human HT-29 cells after 96 hrs by SRB assay; type: functional, cell-based; summary of the method: as §2
A549 [8] = test: Induction of apoptosis in human A549 cells assessed as apoptotic effect at 60 uM after 24 to 48 hrs by trypan blue cell counting analysis; type: functional; summary of the method: as §1
A549 [9] = test: Induction of apoptosis in human A549 cells assessed as appearance of green fluorescent cells at 60 uM after 24 to 48 hrs by acridine orange/ethidium bromide staining based fluorescence microscopy; type: functional, cell-based; summary of the method: as §3
A549 [10] = test: Induction of apoptosis in human A549 cells assessed as apoptotic effect after 24 to 48 hrs by trypan blue cell counting analysis; type: functional; summary of the method: as §1
A549 [11] = test: Induction of apoptosis in human A549 cells assessed as appearance of green fluorescent cells at 20 uM after 24 to 48 hrs by acridine orange/ethidium bromide staining based fluorescence microscopy; type: functional, cell-based; summary of the method: as §3

SMILES: CC1(C)[C@@H](O)CC[C@]2(C)[C@H]3C(=O)C=C4[C@@H]5C[C@@](C)(C(=O)O)CC[C@]5(C)CC[C@@]4(C)[C@]3(C)CC[C@@H]12 [ENOXOLONE]
- Activity (A549 [1]): 73.73%

SMILES: COC(=O)[C@@]1(C)CC[C@]2(C)CC[C@]3(C)C(=CC(=O)[C@@H]4[C@@]5(C)CC[C@H](NC(=O)[C@H](C)N)C(C)(C)[C@@H]5CC[C@]43C)[C@@H]2C1
- IC50 [2]: 5.55 µmol
- IC50 (DLD-1): 6.44 µmol
- IC50 (A549 [3]): 5.38 µmol
- IC50 [4]: 4.46 µmol
- IC50 [5]: 5.82 µmol
- IC50 (MCF7): 5.08 µmol
- IC50 (SW-1736): 5.25 µmol
- IC50 (8505C): 4.46 µmol
- IC50 (A2780): 5.39 µmol
- Activity (A549 [6]): 56.77%
- Activity (A549 [7]): Active

SMILES: CCOC(=O)[C@@]1(C)CC[C@]2(C)CC[C@]3(C)C(=CC(=O)[C@@H]4[C@@]5(C)C[C@H](F)[C@@H](O)C(C)(C)[C@@H]5CC[C@]43C)[C@@H]2C1
- IC50 [2]: > 30 µmol
- IC50 (HCT-116): > 30 µmol
- IC50 (DLD-1): > 30 µmol
- IC50 (A549 [3]): > 30 µmol
- IC50 (A-431): > 30 µmol
- IC50 [4]: > 30 µmol
- IC50 (HT-29): 24.72 µmol
- IC50 [5]: > 30 µmol
- IC50 (MCF7): > 30 µmol
- Activity (A549 [8]): 80.32%
- Activity (A549 [9]): Active

SMILES: COC(=O)[C@@]1(C)CC[C@]2(C)CC[C@]3(C)C(=CC(=O)[C@@H]4[C@@]5(C)CC/C(=N\OC(=O)[C@H](C)NC(=O)OC(C)(C)C)C(C)(C)[C@@H]5CC[C@]43C)[C@@H]2C1
- IC50 [2]: 16.49 µmol
- IC50 (DLD-1): 19.1 µmol
- IC50 (A549 [3]): 15.83 µmol
- IC50 [4]: 14.12 µmol
- IC50 [5]: 18.99 µmol
- IC50 (MCF7): 15.17 µmol
- IC50 (SW-1736): 14.61 µmol
- IC50 (8505C): 15.47 µmol
- IC50 (A2780): 12.03 µmol
- Activity (A549 [10]): 68.54%
- Activity (A549 [11]): Active
